Data on 23 molecules can be found in ChEMBL document CHEMBL1155361, “Anti-oxidant, anti-fungal and anti-leishmanial activities of novel 3-[4-(1H-imidazol-1-yl) phenyl]prop-2-en-1-ones” (Eur J Med Chem, 2009).

Assay [1] can be described thus: Antioxidant activity assessed as superoxide radical scavenging activity at 0.5 mM by NBT reduction assay. It is filed as functional. In a few lines: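 Superoxide generated by an NADH/phenazine methosulphate system. The mix held 40 µl of 280 µM NADH, 40 µl of 80 µM NBT, 20 µl of 8 µM PMS, 10 µl of 1 mM sample in DMSO, and 0.1 M phosphate buffer pH 7.4 (concentrations are of the added solutions). Ran at room temperature, read formazan at 560 nm, and calculated %RSA = 100 − (OD test/OD control × 100).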

The next assay deals with Aspergillus fumigatus. In words: Antimicrobial activity against Aspergillus fumigatus at 100 ug/ml after 24 hrs by cup diffusion method. It is filed as functional. To be noted: for zone of inhibition at 100 µg/mL: read-out: DIZ. In a few lines: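 Cup diffusion on potato dextrose agar plates inoculated with the fungus, with samples dissolved in DMSO. Incubated at 45 °C for A. fumigatus. Read the diameter of the clear zone of inhibition around the sample.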

The next assay concerns Trichoderma viride. The assay is described as follows: Antimicrobial activity against Trichoderma viride at 100 ug/ml after 24 hrs by cup diffusion method. It is filed as functional. To be noted: for zone of inhibition at 100 µg/mL: read-out: DIZ. The essentials:
(§1)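 Cup diffusion on fungus-inoculated potato dextrose agar plates, with samples in DMSO. Incubated at 30 °C. Read the diameter of the clear inhibition zone surrounding the sample.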

Another assay relates to Yarrowia lipolytica. The assay is described as follows: Antimicrobial activity against Candida lipolytica at 100 ug/ml after 24 hrs by cup diffusion method. It is filed as functional. To be noted: for zone of inhibition at 100 µg/mL: read-out: DIZ. In a few lines: as §1
A further assay concerns Aspergillus niger. In words: Antimicrobial activity against Aspergillus niger at 100 ug/ml after 24 hrs by cup diffusion method. In kind it is functional. The settings on record: for zone of inhibition at 100 µg/mL: read-out: DIZ. The essentials: as §1
The next assay concerns Leishmania major. The assay is described as follows: Antileishmanial activity against Leishmania major promastigotes after 72 hrs. It is filed as functional, organism-based. In a few lines:
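Cultured Leishmania major parasites in M199 with 10% foetal bovine serum, 25 mM HEPES, and penicillin/streptomycin, at 24 °C with shaking. Harvested log-phase cells and diluted them to 2 × 10^6 cells/ml. Made 1 mg/ml DMSO stocks and serially diluted them in medium. Used DMSO as the negative control and amphotericin B as the positive control.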

≈ marks a conversion by molar mass, not a printed value.

On to `O=C(/C=C/c1ccc(-n2ccnc2)cc1)c1cc(Cl)ccc1Cl`, for which the Activity in assay [1] was determined as 18.8%. Further, the zone of inhibition at 100 µg/mL in the assay on Aspergillus fumigatus was determined as 19 mm; in the assay on Trichoderma viride it was 10 mm; with Yarrowia lipolytica, 10 mm; in the assay with Aspergillus niger, 6 mm. The IC50 with Leishmania major worked out at 0.99 µg/mL (≈ 2.88 µM).
Take `COc1cccc(C(=O)/C=C/c2ccc(-n3ccnc3)cc2)c1`: the Activity in assay [1] stood at 83.9%. Besides, the zone of inhibition at 100 µg/mL in the assay on Aspergillus fumigatus amounted to 16 mm; with Trichoderma viride, 8 mm; in the assay with Yarrowia lipolytica, 7 mm; in the assay with Aspergillus niger, 3 mm. For the same molecule, in the assay with Leishmania major, 0.98 µg/mL (≈ 3.22 µM) corresponded to half-maximal inhibition (IC50).
With `O=C(/C=C/c1ccc(-n2ccnc2)cc1)c1c(Cl)cccc1Cl`, the Activity in assay [1] is 47.7%. Besides, the zone of inhibition at 100 µg/mL in the assay on Aspergillus fumigatus was 20 mm; with Trichoderma viride, 6 mm; in the assay with Yarrowia lipolytica it was 7 mm; in the assay with Aspergillus niger, 4 mm. For the same molecule, the IC50 in the assay on Leishmania major was 0.67 µg/mL (≈ 1.95 µM).
In the case of `O=C(/C=C/c1ccc(-n2ccnc2)cc1)c1ccccc1F`, the Activity in assay [1] was 79.2%. Also, the zone of inhibition at 100 µg/mL was 17 mm with Aspergillus fumigatus, 5 mm in the assay on Trichoderma viride, 5 mm in the assay with Yarrowia lipolytica and 3 mm in the assay with Aspergillus niger. In the assay with Leishmania major, the half-inhibitory concentration (IC50) amounted to 0.98 µg/mL (≈ 3.35 µM).
Consider NYSTATIN, for which the inhibition zone (IZ) is 22 mm with Aspergillus fumigatus, 17 mm in the assay with Trichoderma viride, 16 mm in the assay on Yarrowia lipolytica and 10 mm in the assay with Aspergillus niger.
Regarding `O=C(/C=C/c1ccc(-n2ccnc2)cc1)c1ccc(Cl)cc1Cl`, the Activity in assay [1] was found to be 3.3%. For the same molecule, the zone of inhibition at 100 µg/mL was 15 mm in the assay on Aspergillus fumigatus, 2 mm in the assay on Trichoderma viride, 4 mm in the assay on Yarrowia lipolytica and 1 mm in the assay on Aspergillus niger. The molecule also gave an IC50 with Leishmania major of 0.72 µg/mL (≈ 2.1 µM).
Take `O=C(/C=C/c1ccc(-n2ccnc2)cc1)c1ccccc1Cl`: the Activity in assay [1] amounted to 70.4%. For the same molecule, the zone of inhibition at 100 µg/mL with Aspergillus fumigatus turned out to be 19 mm; in the assay on Trichoderma viride it was 5 mm; in the assay on Yarrowia lipolytica, 5 mm; in the assay on Aspergillus niger it was 5 mm. The half-inhibitory concentration (IC50) in the assay with Leishmania major amounted to 0.93 µg/mL (≈ 3.01 µM).
Take `CCCOC(=O)c1cc(O)c(O)c(O)c1`: the Activity in assay [1] is 91.3%.
With `COc1ccc(C(=O)/C=C/c2ccc(-n3ccnc3)cc2)cc1`, the Activity in assay [1] came to 66%. Further, the zone of inhibition at 100 µg/mL with Aspergillus fumigatus came to 17 mm; in the assay with Trichoderma viride it was 6 mm; in the assay with Yarrowia lipolytica, 6 mm; with Aspergillus niger it was 3 mm. This molecule came in with an IC50 with Leishmania major of 0.98 µg/mL (≈ 3.22 µM).
For the molecule `O=C(/C=C/c1ccc(-n2ccnc2)cc1)c1cccc(F)c1F`, the Activity in assay [1] was determined as 16.7%. Besides, the zone of inhibition at 100 µg/mL with Aspergillus fumigatus came to 19 mm; in the assay on Trichoderma viride, 4 mm; in the assay with Yarrowia lipolytica, 3 mm; with Aspergillus niger, 4 mm. This molecule had an IC50 in the assay with Leishmania major of 0.83 µg/mL (≈ 2.67 µM).
Turning to `COc1ccc(C(=O)/C=C/c2ccc(-n3ccnc3)cc2)cc1OC`, the Activity in assay [1] turned out to be 51%. For the same molecule, the zone of inhibition at 100 µg/mL amounted to 10 mm in the assay with Aspergillus fumigatus, 4 mm in the assay on Trichoderma viride, 4 mm with Yarrowia lipolytica and 3 mm in the assay on Aspergillus niger. This molecule also gave a concentration for half-maximal inhibition (IC50) in the assay with Leishmania major of 0.82 µg/mL (≈ 2.45 µM).
As to `O=C(/C=C/c1ccc(-n2ccnc2)cc1)c1ccc(F)cc1`, the Activity in assay [1] is 64.5%. For the same molecule, the zone of inhibition at 100 µg/mL with Aspergillus fumigatus is 1 mm; in the assay on Trichoderma viride, 1 mm; in the assay with Yarrowia lipolytica it was 1 mm; in the assay with Aspergillus niger, 2 mm. The molecule further displayed an IC50 with Leishmania major of 0.71 µg/mL (≈ 2.43 µM).
`O=C(/C=C/c1ccc(-n2ccnc2)cc1)c1ccccc1Br`: the Activity in assay [1] is 76%. Further, the zone of inhibition at 100 µg/mL in the assay with Aspergillus fumigatus is 18 mm; in the assay on Trichoderma viride, 2 mm; with Yarrowia lipolytica, 3 mm; with Aspergillus niger it was 4 mm. The same molecule had an IC50 in the assay with Leishmania major of 0.86 µg/mL (≈ 2.43 µM).
With `O=C(/C=C/c1ccc(-n2ccnc2)cc1)c1cccc(O)c1`, the Activity in assay [1] was determined as 8.65%. Besides, the zone of inhibition at 100 µg/mL in the assay with Aspergillus fumigatus was 5 mm; with Trichoderma viride, 6 mm; in the assay with Yarrowia lipolytica it was 5 mm; in the assay with Aspergillus niger it was 5 mm. This molecule had an IC50 with Leishmania major of 0.96 µg/mL (≈ 3.31 µM).
For the molecule `O=C(/C=C/c1ccc(-n2ccnc2)cc1)c1ccc(Cl)cc1`, the Activity in assay [1] was 90.1%. For the same molecule, the zone of inhibition at 100 µg/mL in the assay with Aspergillus fumigatus was found to be 20 mm; with Trichoderma viride it was 9 mm; in the assay on Yarrowia lipolytica, 10 mm; in the assay on Aspergillus niger, 8 mm. For the same molecule, the IC50 in the assay with Leishmania major stood at 0.92 µg/mL (≈ 2.98 µM).
`O=C(/C=C/c1ccc(-n2ccnc2)cc1)c1ccc(Br)cc1`: the Activity in assay [1] worked out at 42.1%. Moreover, the zone of inhibition at 100 µg/mL in the assay on Aspergillus fumigatus was found to be 18 mm; in the assay on Trichoderma viride it was 9 mm; with Yarrowia lipolytica, 8 mm; in the assay with Aspergillus niger, 4 mm. In the assay on Leishmania major, this molecule yielded an IC50 of 0.86 µg/mL (≈ 2.43 µM).
As to `O=C(/C=C/c1ccc(-n2ccnc2)cc1)c1ccc(F)c(F)c1`, the Activity in assay [1] was 8.3%. Also, the zone of inhibition at 100 µg/mL was 18 mm in the assay on Aspergillus fumigatus, 3 mm in the assay on Trichoderma viride, 4 mm with Yarrowia lipolytica and 4 mm with Aspergillus niger. In the assay on Leishmania major, the IC50 amounted to 0.89 µg/mL (≈ 2.87 µM).
Take `O=C(/C=C/c1ccc(-n2ccnc2)cc1)c1c(F)cccc1F`: in assay [1], the Activity stood at 69.5%. In addition, the zone of inhibition at 100 µg/mL was 15 mm with Aspergillus fumigatus, 5 mm in the assay with Trichoderma viride, 7 mm in the assay on Yarrowia lipolytica and 4 mm in the assay on Aspergillus niger. For the same molecule, the IC50 in the assay with Leishmania major was 0.97 µg/mL (≈ 3.13 µM).
Turning to `O=C(/C=C/c1ccc(-n2ccnc2)cc1)c1ccc(Cl)c(Cl)c1Cl`, the Activity in assay [1] was 2.4%. The zone of inhibition at 100 µg/mL in the assay on Aspergillus fumigatus came out at 10 mm; in the assay with Trichoderma viride, 6 mm; in the assay on Yarrowia lipolytica it was 6 mm; in the assay with Aspergillus niger it was 1 mm. Further, in the assay on Leishmania major, the concentration for half-maximal inhibition (IC50) was 0.63 µg/mL (≈ 1.67 µM).
On to `O=C(/C=C/c1ccc(-n2ccnc2)cc1)c1ccccc1`, for which, in assay [1], the Activity is 81.9%. In addition, the zone of inhibition at 100 µg/mL with Aspergillus fumigatus amounted to 18 mm; in the assay on Trichoderma viride, 3 mm; in the assay on Yarrowia lipolytica it was 4 mm; in the assay with Aspergillus niger, 4 mm. This molecule also yielded a concentration for half-maximal inhibition (IC50) in the assay with Leishmania major of 0.91 µg/mL (≈ 3.32 µM).
Take `O=C(/C=C/c1ccc(-n2ccnc2)cc1)c1ccc(Cl)c(Cl)c1`: the Activity in assay [1] came out at 0.4%. Also, the zone of inhibition at 100 µg/mL is 10 mm in the assay with Aspergillus fumigatus, 6 mm in the assay on Trichoderma viride, 7 mm in the assay on Yarrowia lipolytica and 2 mm with Aspergillus niger. Moreover, the IC50 with Leishmania major was 0.99 µg/mL (≈ 2.88 µM).
The molecule `C[C@@H]1[C@H](O)[C@@H](C)/C=C/C=C/C=C/C=C/C=C/C=C/C=C/[C@H](O[C@@H]2O[C@H](C)[C@@H](O)[C@H](N)[C@@H]2O)C[C@@H]2O[C@](O)(C[C@@H](O)C[C@@H](O)[C@H](O)CC[C@@H](O)C[C@@H](O)CC(=O)O[C@H]1C)C[C@H](O)[C@H]2C(=O)O` [AMPHOTERICIN B] had an IC50 in the assay on Leishmania major of 0.56 µg/mL (≈ 0.606 µM).
As to `O=C(/C=C/c1ccc(-n2ccnc2)cc1)c1ccc(I)cc1`, the Activity in assay [1] was found to be 40.4%. Moreover, the zone of inhibition at 100 µg/mL in the assay with Aspergillus fumigatus stood at 10 mm; with Trichoderma viride, 2 mm; in the assay on Yarrowia lipolytica, 3 mm; with Aspergillus niger, 2 mm. The IC50 with Leishmania major came out at 0.92 µg/mL (≈ 2.3 µM).

Broadly, the IC50 is the concentration at which inhibition is half-maximal. A higher IC50 goes with weaker potency in that assay.
